Our source for the Activity and MIC values is ChEMBL document CHEMBL1141282, “Isariotins A-D, alkaloids from the insect pathogenic fungus Isaria tenuipes BCC 7831” (J Nat Prod, 2007).

Usually MIC stands for the smallest concentration in the dilution series that meets the test's criterion for growth inhibition.

≈ marks a conversion by molar mass, not a printed value. Calls of active or inactive are those of the source.

The test system of the first data set is Vero. The data set can be described thus: Cytotoxicity against African green monkey Vero cells up to 50 ug/mL. The class given is cell-based. The settings on record: chlorocebus sabaeus.
As to `CCCCCC(=O)CCC/C=C/C(=O)N[C@H]1C[C@@]2(O)C(=O)[C@H]([C@H](O)[C@@H]3O[C@@H]32)[C@H]1O` [ISARIOTIN C], the Activity entry is on record as “Not Active”.
On to `O=C(O)CCCCCCCC/C=C/C(=O)N[C@H]1C[C@@]2(O)C(=O)[C@H]([C@H](O)[C@@H]3O[C@@H]32)[C@H]1O` [ISARIOTIN B], for which the Activity entry is reported as “Not Active”.
Take `O=C(/C=C/CCCCCCCCCO)N[C@H]1C[C@@]2(O)C(=O)[C@H]([C@H](O)[C@@H]3O[C@@H]32)[C@H]1O` [ISARIOTIN A]: the Activity entry is “Not Active”.
For the molecule `CCCCCCC/C=C/C(=O)N[C@H]1C[C@@]2(O)C(=O)[C@H]([C@H](O)[C@@H]3O[C@@H]32)[C@H]1O` [ISARIOTIN D], the Activity result is reported as “Not Active”.

The next data set has as its system Candida albicans. As to the kind of experiment: Antifungal activity against Candida albicans up to 50 ug/mL. Format: functional, organism-based.
Settings: not given
As for `CCCCCC(=O)CCC/C=C/C(=O)N[C@H]1C[C@@]2(O)C(=O)[C@H]([C@H](O)[C@@H]3O[C@@H]32)[C@H]1O` [ISARIOTIN C], the outcome was inactive.
`O=C(O)CCCCCCCC/C=C/C(=O)N[C@H]1C[C@@]2(O)C(=O)[C@H]([C@H](O)[C@@H]3O[C@@H]32)[C@H]1O` [ISARIOTIN B]: the outcome was inactive.
Regarding `O=C(/C=C/CCCCCCCCCO)N[C@H]1C[C@@]2(O)C(=O)[C@H]([C@H](O)[C@@H]3O[C@@H]32)[C@H]1O` [ISARIOTIN A], the result was inactive.
Turning to `CCCCCCC/C=C/C(=O)N[C@H]1C[C@@]2(O)C(=O)[C@H]([C@H](O)[C@@H]3O[C@@H]32)[C@H]1O` [ISARIOTIN D], the outcome was inactive.

The test system of the next data set is KB. The data set can be described thus: Cytotoxicity against human KB cells up to 20 ug/mL. Format: functional, cell-based.
Settings: not given
On to `CCCCCC(=O)CCC/C=C/C(=O)N[C@H]1C[C@@]2(O)C(=O)[C@H]([C@H](O)[C@@H]3O[C@@H]32)[C@H]1O` [ISARIOTIN C], for which the outcome was inactive.
With `O=C(O)CCCCCCCC/C=C/C(=O)N[C@H]1C[C@@]2(O)C(=O)[C@H]([C@H](O)[C@@H]3O[C@@H]32)[C@H]1O` [ISARIOTIN B], the result was inactive.
Take `O=C(/C=C/CCCCCCCCCO)N[C@H]1C[C@@]2(O)C(=O)[C@H]([C@H](O)[C@@H]3O[C@@H]32)[C@H]1O` [ISARIOTIN A]: the result was inactive.
Consider `CCCCCCC/C=C/C(=O)N[C@H]1C[C@@]2(O)C(=O)[C@H]([C@H](O)[C@@H]3O[C@@H]32)[C@H]1O` [ISARIOTIN D], for which the result was inactive.

A further data set relates to Mycobacterium tuberculosis. The data set can be described thus: Antitubercular activity against Mycobacterium tuberculosis H37Ra. Format: functional.
Settings: not given
Summed up: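 Whole-cell test against the H37Ra strain, with the minimum inhibitory concentration (MIC) read out in µg/mL.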
With `CCCCCC(=O)CCC/C=C/C(=O)N[C@H]1C[C@@]2(O)C(=O)[C@H]([C@H](O)[C@@H]3O[C@@H]32)[C@H]1O` [ISARIOTIN C], the minimum inhibitory concentration (MIC) is 488 µM (≈ 200 µg/mL).
Consider `O=C(/C=C/CCCCCCCCCO)N[C@H]1C[C@@]2(O)C(=O)[C@H]([C@H](O)[C@@H]3O[C@@H]32)[C@H]1O` [ISARIOTIN A], for which the MIC came out at 486 µM (≈ 200 µg/mL).
The same measure, in the same setting: then `CCCCCCC/C=C/C(=O)N[C@H]1C[C@@]2(O)C(=O)[C@H]([C@H](O)[C@@H]3O[C@@H]32)[C@H]1O` [ISARIOTIN D], with 544 µM (≈ 200 µg/mL).

Another data set relates to NCI-H187. The data set can be described thus: Cytotoxicity against human NCI-H-187 cells up to 20 ug/mL. The class given is functional, cell-based.
Settings: not given
`CCCCCC(=O)CCC/C=C/C(=O)N[C@H]1C[C@@]2(O)C(=O)[C@H]([C@H](O)[C@@H]3O[C@@H]32)[C@H]1O` [ISARIOTIN C]: the outcome was inactive.
On the same count and under the same terms, to `O=C(O)CCCCCCCC/C=C/C(=O)N[C@H]1C[C@@]2(O)C(=O)[C@H]([C@H](O)[C@@H]3O[C@@H]32)[C@H]1O` [ISARIOTIN B] belongs “inactive”.
For `O=C(/C=C/CCCCCCCCCO)N[C@H]1C[C@@]2(O)C(=O)[C@H]([C@H](O)[C@@H]3O[C@@H]32)[C@H]1O` [ISARIOTIN A], the result was inactive.
Still for that read-out and setting: to `CCCCCCC/C=C/C(=O)N[C@H]1C[C@@]2(O)C(=O)[C@H]([C@H](O)[C@@H]3O[C@@H]32)[C@H]1O` [ISARIOTIN D] belongs “inactive”.

The next data set concerns Pyricularia grisea. The data set can be described thus: Antifungal activity against Magnaporthe grisea up to 50 ug/mL.
Settings: not given
Format: functional, organism-based.
Turning to `CCCCCC(=O)CCC/C=C/C(=O)N[C@H]1C[C@@]2(O)C(=O)[C@H]([C@H](O)[C@@H]3O[C@@H]32)[C@H]1O` [ISARIOTIN C], the result was inactive.
Still for that read-out and setting: then `O=C(O)CCCCCCCC/C=C/C(=O)N[C@H]1C[C@@]2(O)C(=O)[C@H]([C@H](O)[C@@H]3O[C@@H]32)[C@H]1O` [ISARIOTIN B], with “inactive”; and `O=C(/C=C/CCCCCCCCCO)N[C@H]1C[C@@]2(O)C(=O)[C@H]([C@H](O)[C@@H]3O[C@@H]32)[C@H]1O` [ISARIOTIN A], with “inactive”.
Regarding `CCCCCCC/C=C/C(=O)N[C@H]1C[C@@]2(O)C(=O)[C@H]([C@H](O)[C@@H]3O[C@@H]32)[C@H]1O` [ISARIOTIN D], the outcome was inactive.

The next data set relates to Plasmodium falciparum. As to the kind of experiment: Antiplasmodial activity against Plasmodium falciparum K1 to 20 ug/mL. Format: functional, organism-based.
Settings: not given
In the case of `CCCCCC(=O)CCC/C=C/C(=O)N[C@H]1C[C@@]2(O)C(=O)[C@H]([C@H](O)[C@@H]3O[C@@H]32)[C@H]1O` [ISARIOTIN C], the result was inactive.
On the same count and under the same terms, to `O=C(O)CCCCCCCC/C=C/C(=O)N[C@H]1C[C@@]2(O)C(=O)[C@H]([C@H](O)[C@@H]3O[C@@H]32)[C@H]1O` [ISARIOTIN B] belongs “inactive”; to `O=C(/C=C/CCCCCCCCCO)N[C@H]1C[C@@]2(O)C(=O)[C@H]([C@H](O)[C@@H]3O[C@@H]32)[C@H]1O` [ISARIOTIN A], “inactive”.
In the case of `CCCCCCC/C=C/C(=O)N[C@H]1C[C@@]2(O)C(=O)[C@H]([C@H](O)[C@@H]3O[C@@H]32)[C@H]1O` [ISARIOTIN D], the outcome was inactive.

The subject of the next data set is BC. The data set can be described thus: Cytotoxicity against human BC cells up to 20 ug/mL. Format: functional, cell-based.
Settings: not given
Turning to `CCCCCC(=O)CCC/C=C/C(=O)N[C@H]1C[C@@]2(O)C(=O)[C@H]([C@H](O)[C@@H]3O[C@@H]32)[C@H]1O` [ISARIOTIN C], the result was inactive.
Same read-out and setting: then `O=C(O)CCCCCCCC/C=C/C(=O)N[C@H]1C[C@@]2(O)C(=O)[C@H]([C@H](O)[C@@H]3O[C@@H]32)[C@H]1O` [ISARIOTIN B], with “inactive”.
The same measure, in the same setting: to `O=C(/C=C/CCCCCCCCCO)N[C@H]1C[C@@]2(O)C(=O)[C@H]([C@H](O)[C@@H]3O[C@@H]32)[C@H]1O` [ISARIOTIN A] belongs “inactive”.
As to `CCCCCCC/C=C/C(=O)N[C@H]1C[C@@]2(O)C(=O)[C@H]([C@H](O)[C@@H]3O[C@@H]32)[C@H]1O` [ISARIOTIN D], the outcome was inactive.
